Data: ChEMBL document CHEMBL4396895, “Identification and Optimization of Novel Cathepsin C Inhibitors Derived from EGFR Inhibitors” (J Med Chem, 2019)
Active and inactive are the calls of the source. No cut-off for these calls is given here.

Key:
Mus musculus [1] = experiment: Protection against C57BL/6 mouse model of caerulein-induced acute pancreatitis assessed as reduction in CatC activity at 20 mg/kg, po pretreated twice daily for 6 days followed by caerulein-challenge at 1 hr interval for 8 hrs and measured 1 hr post-last caerulein-challenge
[2] = Intrinsic clearance in human liver microsomes assessed per mg protein measured after 60 mins in presence of NADPH by LC-MS/MS analysis; type: ADME, Microsome; conditions: read-out: CLH
Procathepsin L = Procathepsin L (Homo sapiens, UniProt P07711); experiment: Inhibition of recombinant human C-terminal His6-tagged cathepsin L (Glu113 to Val333 and Ala114 to Val333 residues) expressed in mouse myeloma cells using Z-Leu-Arg-AMC as substrate preincubated for 30 mins followed by substrate addition and measured after 30 mins
Outline: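 Recombinant human cathepsin was preincubated with compound for 30 min at RT, then reacted with substrate for 30 min. CatB and CatL were read with Z-Leu-Arg-AMC (Ex 380/Em 460 nm). CatS was read with MCA-Arg-Pro-Lys-Pro-Val-Glu-Nva-Trp-Arg-Lys(DNP)-NH2 (Ex 320/Em 405 nm). E-64 served as inhibitor control.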

Mus musculus [3] = experiment: In vivo inhibition of CatC in po dosed C57BL/6 mouse blood assessed as reduction in neutrophil elastase activation administered twice daily for 6 days using methoxysuccinyl-Ala-Ala-Pro-Val-AMC as substrate measured up to 90 mins by fluorescence assay; type: functional, organism-based
Outline: (§1)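 C57BL/6 mice (20−25 g; n = 10 per group) received oral doses twice daily at 6.7, 20 or 60 mg/kg for 6 days. The vehicle group got 0.5% Methocel and 0.1% Tween-80 in 100 mM citrate buffer, pH 3. Blood was drawn by eye puncture 14 h after the last dose. Bone marrow was flushed from femurs and tibias with ice-cold RPMI 1640. Cells were lysed in 50 mM Tris pH 7.4, 750 mM NaCl, 1% Triton X-100, sonicated on ice and stored at −80 °C. Lysates were diluted by protein content, with blood diluted 5-fold more than marrow. Kinetics were followed for up to 90 min. Results are % of the vehicle mean.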

[4] = Half life in C57BL/6 mouse at 10 mg/kg, po by LC-MS/MS analysis; type: ADME, organism-based; conditions: in vivo
Outline: (§2)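 Male C57BL/6 mice (n = 3) were dosed with a single IV dose of 2 mg/kg or an IP or PO dose of 10 mg/kg. Vehicle: 0.5% Methocel and 0.1% Tween-80 in citrate buffer, pH 3. Blood was drawn by eye puncture at several time points and analysed by LC-MS/MS. Parameters came from noncompartmental analysis of individual animals and are reported as means.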

Mus musculus [5] = experiment: In vivo inhibition of CatC in po dosed C57BL/6 mouse bone marrow assessed as reduction in CatG activation administered twice daily for 6 days using N-succinyl-Ala-Ala-Pro-Phe-pNA as substrate measured up to 90 mins by fluorescence assay; type: functional, organism-based
Outline: as §1

[6] = Cmax in C57BL/6 mouse at 10 mg/kg, ip by LC-MS/MS analysis; type: ADME, organism-based; design: dose 10 mg/kg, route intraperitoneal; conditions: in vivo
Outline: as §2

Mus musculus [7] = experiment: In vivo inhibition of CatC in po dosed C57BL/6 mouse bone marrow assessed as reduction in proteinase 3 activation administered twice daily for 6 days using aminobenzoyl-Val-Ala-Asp-Cys-Ala-Asp-Gln-ethylenediamine 2,4-dinitrophenyl as substrate measured up to 90 mins by fluorescence assay; type: functional, organism-based
Outline: as §1

Cytochrome P450 2D6 = Cytochrome P450 2D6 (Homo sapiens, UniProt P10635); experiment: Inhibition of CYP2D6 (unknown origin); type: ADME
Outline: (§3)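 Tested against recombinant human cytochrome P450 isoforms 1A2, 2D6, 3A4, 2C9 and 2C19.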

[8] = AUC infinity in C57BL/6 mouse at 10 mg/kg, po by LC-MS/MS analysis; type: ADME, organism-based; design: dose 10 mg/kg, time infinity, route oral; conditions: in vivo
Outline: as §2

[9] = Toxicity in C57BL/6 mouse at 60 mg/kg, po administered twice daily for 6 days; type: organism-based; conditions: in vivo, 144 h
Mus musculus [10] = experiment: In vivo inhibition of CatC in po dosed C57BL/6 mouse blood administered twice daily for 6 days using Gly-Phe-AFC as substrate measured up to 90 mins by fluorescence assay; type: functional, organism-based
Outline: as §1

Dipeptidyl peptidase 1 [11] = target: T1, Dipeptidyl peptidase 1 (Homo sapiens, UniProt P53634); experiment: Inhibition of CatL-activated recombinant human C-terminal His10-tagged cathepsin C (25 to 463 residues) expressed in mouse myeloma cells using Gly-Phe-AFC as substrate preincubated for 3 hrs followed by substrate addition and measured after 60 mins; type: cell-free
Outline: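 Activated rhCatC was diluted to 4.4 nM in 25 mM MES, 50 mM NaCl, 5 mM DTT, 0.01% Triton X-100, pH 6.0. It was preincubated with compound (added in 10% DMSO) for 3 h at RT. Gly-Phe-AFC was then added to 100 μM final and read as fluorescence after 60 min. IC50 came from a sigmoidal nonlinear fit; values are means of at least two experiments.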

Cytochrome P450 1A2 = target: T2, Cytochrome P450 1A2 (Homo sapiens, UniProt P05177); experiment: Inhibition of CYP1A2 (unknown origin); type: ADME
T2 sequence (P05177 whole entry): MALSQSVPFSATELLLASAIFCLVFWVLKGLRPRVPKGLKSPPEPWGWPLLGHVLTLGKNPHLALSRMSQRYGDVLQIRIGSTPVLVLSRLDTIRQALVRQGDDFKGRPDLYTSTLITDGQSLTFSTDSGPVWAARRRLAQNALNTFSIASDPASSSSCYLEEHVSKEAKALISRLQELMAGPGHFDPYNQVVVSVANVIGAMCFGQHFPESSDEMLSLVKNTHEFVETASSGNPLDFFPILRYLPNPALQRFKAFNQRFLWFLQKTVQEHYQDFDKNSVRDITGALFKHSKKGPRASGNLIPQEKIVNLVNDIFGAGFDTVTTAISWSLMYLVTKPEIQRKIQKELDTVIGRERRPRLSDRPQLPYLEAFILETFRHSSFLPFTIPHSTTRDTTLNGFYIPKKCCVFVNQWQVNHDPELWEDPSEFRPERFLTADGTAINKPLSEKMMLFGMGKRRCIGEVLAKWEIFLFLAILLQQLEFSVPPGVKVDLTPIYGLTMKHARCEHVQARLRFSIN
Outline: as §3

[12] = Tmax in C57BL/6 mouse at 10 mg/kg, ip by LC-MS/MS analysis; type: ADME, organism-based; conditions: in vivo
Outline: as §2

Dipeptidyl peptidase 1 [13] = target: T1, Dipeptidyl peptidase 1; experiment: Inhibition of cathepsin C in human U937 cells using H-Gly-Phe-AFC as substrate preincubated for 4 hrs followed by substrate addition and measured after 60 mins; type: cell-based
Outline: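 THP1 or U937 cells, grown in RPMI 1640 with 10% FBS, were seeded at 1.0 × 10^6/mL. They were preincubated with threefold serial dilutions of compound for 4 h at 37 °C. H-Gly-Phe-AFC was then added from a 100 μM solution and fluorescence was read after 60 min at 37 °C. Values are means of at least two experiments.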

- microsomal CLint [2]: 1.8 µL/min/mg
- IC50 (Procathepsin L): 3000 to 10000 nM
- half-life [4]: 3.06 h
- Cmax [6]: 766 ng/mL
- IC50 (Cytochrome P450 2D6): > 10000 nM
- AUC(0-inf) [8]: 1360 ng·h/mL
- IC50 (Dipeptidyl peptidase 1 [11]): 17 to 17.3 nM
- IC50 (Cytochrome P450 1A2): > 10000 nM
- Tmax [12]: 0 h
- IC50 (Dipeptidyl peptidase 1 [13]): 3.4 nM
- inhibition (Dipeptidyl peptidase 1 [13]): Dose-dependent effect
Compound: C=CC(=O)Nc1cc(Oc2nc(Nc3ccc(N4CCN(C)CC4)cc3OC)ccc2N2CCCCC2)ccc1C
- Activity (Mus musculus [1]): Active
- inhibition (Mus musculus [3]): Dose-dependent effect
- inhibition (Mus musculus [5]): Dose-dependent effect
- inhibition (Mus musculus [7]): Dose-dependent effect
- Activity [9]: Non-Toxic
- inhibition (Mus musculus [10]): Dose-dependent effect
